Assay results gathered from unrelated publications.
Target: Tyrosine-protein kinase Lyn (LYN, Homo sapiens, UniProt P07948)

`FC(F)(F)Oc1cccc(-c2cnc3ccc(-c4ccncc4)nn23)c1` has a remaining binding of 93% (cell-free assay; competition with immobilised ligand; 5 µM).
`O=C(Nc1c[nH]nc1C(=O)NC1CCNCC1)c1cc(F)cc(F)c1` gave a remaining binding of 100% (binding; competition with immobilised ligand; 1 µM).
`C=CC(=O)N1CCC(C(=O)NCC(=O)N2CCN(c3nc(-c4cnc(N)nc4C(F)F)nc(N4CCOCC4)n3)CC2)CC1` gave a remaining binding of 100% (binding; competition with immobilised ligand; 1 µM).
`CO[C@@H](C)c1c(Nc2ccc([C@@H](N(C)C(=O)C3CCS(=O)(=O)CC3)C(F)(F)F)cc2)cnc2cc(Cl)nn12` has a remaining binding of 97% (cell-free assay; competition with immobilised ligand; 1 µM).
`O=C(NCCCN1CCOCC1)c1ccc(Nc2nccc(-c3cc4ccccc4s3)n2)cc1` has a remaining binding of 94% (binding; competition with immobilised ligand; 1 µM).
`CN(C)C(=O)Cn1cc(-c2nc([C@@](C)(c3ccc(-c4cnc(N)nc4)cc3)C3CC3)no2)cn1` gave a remaining binding of 87% (cell-free assay; competition with immobilised ligand; 1 µM).
`O=C(NCCCN1CCOCC1)c1ccc(Nc2ncc(Cl)c(-c3ccc(Cl)s3)n2)cc1` gave a remaining binding of 87% (binding; competition with immobilised ligand; 1 µM).
`O=C(Nc1cnc(Oc2ccc(F)cc2)nc1)N1CCc2ncccc2[C@@H]1c1ccc(F)cc1` gave a remaining binding of 82% (cell-free assay; competition with immobilised ligand; 1 µM).
With `Nc1ncc2c(n1)-c1c([nH]c3ccc(C#CC4CC4)cc13)CCCC2` the remaining binding was 93% (binding; competition with immobilised ligand; 1 µM).
`O=C(c1ccc(Nc2nccc(-c3cc4ccccc4s3)n2)cc1)N1CCC(N2CCCC2)CC1` has a remaining binding of 97% (binding; competition with immobilised ligand; 1 µM).
`CN(C)c1nccc(-c2cnn3ncccc23)n1` gave a remaining binding of 83% (binding; 1 µM).
`c1cncc(-c2cccc(Nc3nccc(NC4CCCCC4)n3)c2)c1` gave a remaining binding of 48% (binding; competition with immobilised ligand; 10 µM).
With `N[C@H]1CCN(c2nccc(-c3cnn4ncccc34)n2)C1` the remaining binding was 99% (binding; 1 µM).
`O=c1nc(-c2ccccn2)sc2ccccc12` has a remaining binding of 100% (cell-free assay; competition with immobilised ligand; 1 µM).
The remaining binding of `COc1ccnn2ncc(-c3ccnc(N(C)C)n3)c12` is reported as 100% (binding; 1 µM).
`CNC(=O)[C@@H]1CC[C@@H](n2c(-c3ccc4cnccc4c3)nc3ccc(C(=O)NCc4cccc(C(N)=O)c4)cc32)C1` gave a remaining binding of 95% (binding; competition with immobilised ligand; 1 µM).
`CN(c1nccc(-c2cnn3ncccc23)n1)C1CC1` gave a remaining binding of 86% (binding; 1 µM).
With `Cc1ccc(-n2nc(C(C)(C)C)cc2NC(=O)Nc2ccc(-n3c(N)c(C(N)=O)c4nc5ccc(NCCCN)cc5nc43)cc2)cc1` the remaining binding was 0.5% (cell-free assay; competition with immobilised ligand; 1 µM).
`Nc1cnc(N2CCc3cc(S(=O)(=O)Nc4c(F)cc(Cl)cc4F)cc(N4CCCC4=O)c32)nc1` has a remaining binding of 88% (cell-free assay; competition with immobilised ligand; 1 µM).
The remaining binding of `F[C@@H]1CCN(c2nccc(-c3cnn4ncccc34)n2)C1` is reported as 87% (binding; 1 µM).
With `CCCCN(CCCC)C(=O)CN1C[C@@H](c2cc(OC)c3c(c2)OCO3)[C@H](C(=O)O)[C@H]1CC(C)(C)CCC` the remaining binding was 75.1% (cell-free assay; competition with immobilised ligand; 1 µM).
For `CN(C)c1ncc(F)c(-c2cnn3ncccc23)n1`, the remaining binding was 100% (binding; 1 µM).
The remaining binding of `CCS(=O)(=O)c1cc2cc(C[C@@](O)(CC(C)(C)c3ccc(F)cc3C(N)=O)C(F)(F)F)[nH]c2cn1` is reported as 100% (cell-free assay; competition with immobilised ligand; 1 µM).
The remaining binding of `C[C@H]1CCN(c2nccc(-c3cnn4ncccc34)n2)C1` is reported as 64% (binding; 1 µM).
